In ChEMBL document CHEMBL5385922 (J Med Chem, 2024):
Blank lines part the entries; values can stand above or below the compound they belong to. Active and inactive are the calls of the source. The calls are words filed in the database; no cut-off is given here.

Key:
A549 [1] = assay: Cytotoxicity against human A549 cells assessed as reduction in cell viability at 0.5 to 2 uM incubated for 48 hrs by trypan bue exclusion assay; type: functional, cell-based; conditions: dose 0.5-2 µM
Platelet [2] = assay: Inhibition of tumor cell-induced platelet secretion in human platelets assessed as inhibition of A549-induced ATP secretion at 1 to 5 uM by bioluminescent assay; type: functional, cell-based; conditions: dose 1-5 µM
In short: (§1)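 Washed human platelets were co-incubated with A549 cells under TCIPA conditions (0.375% plasma, stirred, 37 °C) for 25 min in the aggregometer, then centrifuged at 13,000g for 1 min. Supernatant PDGF-BB measured by ELISA and ATP by bioluminescent assay. Mean ± SEM, at least three independent experiments.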

A549 [3] = assay: Inhibition of platelet-enhanced cell growth in human A549 cells assessed as reduction in cell viability at 0.5 to 2 uM co-incubated with platelets for 48 hrs by trypan blue exclusion assay; type: functional, cell-based; conditions: dose 0.5-2 µM
In short: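 A549 cells (1 × 10^4/well) co-incubated with washed human platelets (1 × 10^7/well) in 0.375% plasma for 48 h at 37 °C, 5% CO2. After PBS washing, viable cancer cells counted by trypan blue exclusion. Mean ± SEM, at least three independent experiments.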

Platelet [4] = assay: Inhibition of tumor cell-induced platelet secretion in human platelets assessed as inhibition of A549-induced PDGF secretion at 1 to 5 uM by ELISA; type: functional, cell-based; conditions: dose 1-5 µM; in short: as §1
Platelet [5] = assay: Antiplatelet activity against tumor cells-stimulated human platelets assessed as inhibition of A549 cells-induced platelet aggregation at 2 uM by turbidometric aggregometry; type: functional, cell-based
In short: (§2)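 Washed human platelets from ACD-anticoagulated blood of healthy volunteers, stirred at 1200 rpm, 37 °C, in 0.375% plasma. Aggregation was induced by A549 (1 × 10^4 cells/mL), MDA-MB-231 (1 × 10^2 cells/mL) or RPMI8226 (1 × 10^5 cells/mL) cells. Read-out is the maximal increase in light transmission by turbidimetric aggregometry. n = 3.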

Platelet [6] = assay: Antiplatelet activity against tumor cells-stimulated human platelets assessed as inhibition of RPMI-8226 cells-induced platelet aggregation at 2 uM by turbidometric aggregometry; type: functional, cell-based; in short: as §2
[7] = target: T1, Protein disulfide-isomerase (Homo sapiens, UniProt P07237); assay: Covalent inhibition of human recombinant PDI assessed as inhibition of E-GSH formation using Di-E-GSSG as substrate at 10 uM measured for 60 mins in presence of DTT and 1 mM GSH by fluorescence based analysis
In short: (§3)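 Human rPDI incubated with compounds at 10 μM in the presence of DTT (5 μM) or GSH (1 mM). PDI activity read by Di-E-GSSG assay (E-GSH fluorescence). Mean ± SEM of three independent experiments.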
Target sequence in this assay (P07237 18-508 limits assumed): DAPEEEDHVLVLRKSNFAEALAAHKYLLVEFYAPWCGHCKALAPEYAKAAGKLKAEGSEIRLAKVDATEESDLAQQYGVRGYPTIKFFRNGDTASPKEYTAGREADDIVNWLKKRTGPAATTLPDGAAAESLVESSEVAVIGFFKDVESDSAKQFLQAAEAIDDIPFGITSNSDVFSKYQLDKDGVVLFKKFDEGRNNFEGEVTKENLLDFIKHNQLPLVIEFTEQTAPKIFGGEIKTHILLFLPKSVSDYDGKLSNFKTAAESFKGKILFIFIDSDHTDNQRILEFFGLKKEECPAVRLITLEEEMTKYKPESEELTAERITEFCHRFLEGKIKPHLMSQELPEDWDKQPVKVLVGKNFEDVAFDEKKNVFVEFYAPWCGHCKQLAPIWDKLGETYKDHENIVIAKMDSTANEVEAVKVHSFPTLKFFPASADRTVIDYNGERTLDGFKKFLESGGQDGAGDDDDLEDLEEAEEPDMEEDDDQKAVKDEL

Platelet [8] = assay: Antiplatelet activity against tumor cells-stimulated human platelets assessed as inhibition of MDA-MB-231 cells-induced platelet aggregation at 2 uM by turbidometric aggregometry; type: functional, cell-based; in short: as §2
[9] = target: T2, Protein disulfide-isomerase A4 (Homo sapiens, UniProt P13667); assay: Inhibition of human recombinant ERp72 assessed as inhibition of E-GSH formation using Di-E-GSSG as substrate measured for 60 mins in presence of DTT by fluorescence based analysis
T2 sequence (P13667 whole entry): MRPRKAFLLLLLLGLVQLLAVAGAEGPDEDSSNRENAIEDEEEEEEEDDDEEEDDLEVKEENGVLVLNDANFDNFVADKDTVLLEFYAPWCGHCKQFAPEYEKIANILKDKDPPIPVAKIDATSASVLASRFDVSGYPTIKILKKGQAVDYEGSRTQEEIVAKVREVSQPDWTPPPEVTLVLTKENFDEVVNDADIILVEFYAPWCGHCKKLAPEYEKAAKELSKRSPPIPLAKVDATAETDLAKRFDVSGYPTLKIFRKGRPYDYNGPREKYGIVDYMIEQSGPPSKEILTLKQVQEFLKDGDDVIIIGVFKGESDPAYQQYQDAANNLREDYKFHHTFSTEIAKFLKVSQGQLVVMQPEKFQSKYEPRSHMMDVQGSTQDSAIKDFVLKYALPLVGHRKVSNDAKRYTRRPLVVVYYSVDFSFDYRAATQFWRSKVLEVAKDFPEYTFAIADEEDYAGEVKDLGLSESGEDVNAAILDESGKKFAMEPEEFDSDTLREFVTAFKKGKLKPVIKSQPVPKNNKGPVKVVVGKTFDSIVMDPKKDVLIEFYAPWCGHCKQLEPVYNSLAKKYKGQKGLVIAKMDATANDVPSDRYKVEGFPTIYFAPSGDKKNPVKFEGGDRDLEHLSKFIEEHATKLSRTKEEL
In short: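 Recombinant human ERp72 reductase activity measured with Di-E-GSSG substrate, started with DTT, by fluorometry of E-GSH formation. Mean ± SEM, n = 3.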

[10] = target: T1, Protein disulfide-isomerase; assay: Covalent inhibition of PDI (unknown origin) by insulin aggregation assay
Target sequence in this assay (P07237 whole entry): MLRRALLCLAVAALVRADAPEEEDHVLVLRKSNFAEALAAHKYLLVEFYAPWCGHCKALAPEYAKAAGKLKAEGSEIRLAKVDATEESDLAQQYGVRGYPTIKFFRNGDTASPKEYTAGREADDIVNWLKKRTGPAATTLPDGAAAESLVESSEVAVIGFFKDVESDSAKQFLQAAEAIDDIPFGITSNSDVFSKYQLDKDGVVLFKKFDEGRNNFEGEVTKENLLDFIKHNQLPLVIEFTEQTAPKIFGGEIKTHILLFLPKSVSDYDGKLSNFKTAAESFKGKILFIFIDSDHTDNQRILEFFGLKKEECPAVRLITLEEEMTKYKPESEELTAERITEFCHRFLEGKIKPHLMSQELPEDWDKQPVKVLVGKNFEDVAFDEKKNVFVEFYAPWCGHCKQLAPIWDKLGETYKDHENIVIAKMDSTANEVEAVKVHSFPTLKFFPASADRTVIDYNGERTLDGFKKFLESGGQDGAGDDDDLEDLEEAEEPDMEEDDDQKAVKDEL

[11] = GSH reactivity in aqueous solution assessed as GSH-adduct formation at 400 uM incubated for 30 mins in presence of GSH by UPLC-MS analysis; type: physicochemical; conditions: buffer, 0.5 h
In short: (§4)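 Compounds (400 μM) incubated in water with or without GSH (4 mM) at 37 °C for 30 min. Diluted 1:1 with methanol, then analysed by UPLC-MS on a BEH C18 column (water/acetonitrile gradient, 0.4 mL/min, 40 °C) in positive/negative ion mode.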

Platelet [12] = assay: Inhibition of tumor cell-induced platelet secretion in human platelets assessed as inhibition of A549-induced PDGF secretion at 100 uM by ELISA; type: functional, cell-based; in short: as §1
Platelet [13] = assay: Antiplatelet activity against tumor cells-stimulated human platelets assessed as inhibition of MDA-MB-231 cells-induced platelet aggregation at 100 uM by turbidometric aggregometry; type: functional, cell-based; in short: as §2
Platelet [14] = assay: Antiplatelet activity in human platelets assessed as inhibition of U46619-induced platelet aggregation by turbidimetric analysis; type: functional, cell-based
In short: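 Washed human platelets from ACD-anticoagulated volunteer blood, stimulated with U46619 (1 μM). Aggregation measured turbidimetrically under stirring (1200 rpm) at 37 °C as the maximal increase in light transmission.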

Platelet [15] = assay: Inhibition of tumor cell-induced platelet secretion in human platelets assessed as inhibition of A549-induced ATP secretion at 100 uM by bioluminescent assay; type: functional, cell-based; in short: as §1
Platelet [16] = assay: Antiplatelet activity against tumor cells-stimulated human platelets assessed as inhibition of RPMI-8226 cells-induced platelet aggregation at 100 uM by turbidometric aggregometry; type: functional, cell-based; in short: as §2
Platelet [17] = assay: Antiplatelet activity against tumor cells-stimulated human platelets assessed as inhibition of A549 cells-induced platelet aggregation at 100 uM by turbidometric aggregometry; type: functional, cell-based; in short: as §2
[18] = target: T1, Protein disulfide-isomerase; assay: Covalent inhibition of PDI (unknown origin) by GSSG fluorescence assay
Target sequence in this assay (P07237 whole entry): as above

RPMI-8226 [19] = assay: Cytotoxicity against human RPMI-8226 cells assessed as reduction in cell viability at 0.001 to 10 uM incubated for 72 hrs by resazurin assay; type: functional, cell-based; conditions: dose 0.001-10 µM
In short: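 RPMI8226 cells exposed to compounds for 72 h at 37 °C, 5% CO2 with DMSO control; viability measured by resazurin assay, n = 4.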

Platelet [20] = assay: Antiplatelet activity against tumor cells-stimulated human platelets assessed as inhibition of RPMI-8226 cells-induced platelet aggregation at 1 uM by turbidometric aggregometry; type: functional, cell-based; in short: as §2
Platelet [21] = assay: Inhibition of tumor cell-induced platelet secretion in human platelets assessed as inhibition of A549-induced ATP secretion at 1 uM by bioluminescent assay; type: functional, cell-based; in short: as §1
Platelet [22] = assay: Antiplatelet activity against tumor cells-stimulated human platelets assessed as inhibition of A549 cells-induced platelet aggregation at 1 uM by turbidometric aggregometry; type: functional, cell-based; in short: as §2
Platelet [23] = assay: Inhibition of tumor cell-induced platelet secretion in human platelets assessed as inhibition of A549-induced PDGF secretion at 1 uM by ELISA; type: functional, cell-based; in short: as §1
Platelet [24] = assay: Antiplatelet activity against tumor cells-stimulated human platelets assessed as inhibition of MDA-MB-231 cells-induced platelet aggregation at 1 uM by turbidometric aggregometry; type: functional, cell-based; in short: as §2
[25] = target: T1, Protein disulfide-isomerase; assay: Non-covalent inhibition of PDI (unknown origin) by GSSG fluorescence assay
Target sequence in this assay (P07237 whole entry): as above

[26] = target: T1, Protein disulfide-isomerase; assay: Non-covalent inhibition of human recombinant PDI assessed as inhibition of E-GSH formation using Di-E-GSSG as substrate at 10 uM measured for 60 mins in presence of DTT and 1 mM GSH by fluorescence based analysis; in short: as §3
Target sequence in this assay (P07237 18-508 limits assumed): as the sequence (P07237 18-508 limits assumed) above

[27] = Stability of the compound in aqueous solution at 400 uM measured after 30 mins by UPLC-MS analysis; type: physicochemical; conditions: buffer, 0.5 h; in short: as §4
U-87 MG = assay: Cytotoxicity against human U87 cells assessed as reduction in cell viability incubated for 24 hrs by resazurin assay; type: functional, cell-based, U-87MG ATCC
In short: (§5)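 Cell lines kept at 37 °C in humidified 5% CO2. Cells exposed to compounds for 24 h with DMSO control; viability measured by resazurin assay. Mean ± SEM, n = 3.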

Platelet [28] = assay: Antiplatelet activity in human platelets assessed as inhibition of U46619-induced platelet aggregation upto 40 uM by turbidimetric analysis; type: functional, cell-based
A549 [29] = assay: Cytotoxicity against human A549 cells assessed as reduction in cell viability incubated for 24 hrs by resazurin assay; type: functional, cell-based; in short: as §5
Platelet [30] = assay: Antiplatelet activity in human platelets assessed as inhibition of collagen-induced platelet aggregation upto 40 uM by turbidimetric analysis; type: functional, cell-based
RPMI-8226 [31] = assay: Cytotoxicity against human RPMI-8226 cells assessed as reduction in cell viability incubated for 24 hrs by resazurin assay; type: functional, cell-based; in short: as §5
MDA-MB-231 = assay: Cytotoxicity against human MDA-MB-231 cells assessed as reduction in cell viability incubated for 24 hrs by resazurin assay; type: functional, cell-based; in short: as §5

SMILES: C#CCCCNC(=O)[C@@H](CCNC(=O)[C@H](Cc1ccccc1)NC(=O)OC(C)(C)C)Cc1ccc(OS(=O)(=O)C=C)cc1
IC50 [10]: 1.7 µM

SMILES: CC(=O)Oc1ccccc1C(=O)O [ASPIRIN]
inhibition (Platelet [12]): inactive
Activity (Platelet [13]): inactive
IC50 (Platelet [14]): > 200 µM
inhibition (Platelet [15]): inactive
Activity (Platelet [16]): inactive
Activity (Platelet [17]): inactive

SMILES: COc1ccc(N2C(=O)/C(=C\c3ccc([N+](=O)[O-])s3)SC2=S)cc1
IC50 [18]: 2.9 µM
Activity (RPMI-8226 [19]): Active

SMILES: CCCSc1nc(N[C@@H]2C[C@H]2c2ccc(F)c(F)c2)c2nnn([C@@H]3C[C@H](OCCO)[C@@H](O)[C@H]3O)c2n1
Activity (Platelet [20]): inactive
inhibition (Platelet [21]): inactive
Activity (Platelet [22]): inactive
inhibition (Platelet [23]): inactive
Activity (Platelet [24]): inactive

SMILES: C#CC(=O)N(c1ccc(OC)cc1OC)C(C(=O)NCC(=O)OCC)c1cccs1 (stereo unspecified)
IC50 [10]: 10 µM

SMILES: COc1cccc(SC2=CC(=O)c3cccc(O)c3C2=O)c1
inhibition [7]: Active

SMILES: CC(C)(C)CN(C(=O)CCl)C1CCS(=O)(=O)C1 (stereo unspecified)
Activity (Platelet [28]): inactive
IC50 (A549 [29]): Not Active
Activity (Platelet [30]): inactive
IC50 (RPMI-8226 [31]): Not Active
IC50 (MDA-MB-231): Not Active

Second part, led by results:

inhibition [7]: Active
IC50 [9]: 4.01 µM
SMILES: CC(=O)OC[C@H]1O[C@H](OC2=CC(=O)c3cccc(O)c3C2=O)[C@H](OC(C)=O)[C@@H](OC(C)=O)[C@@H]1OC(C)=O
Activity (A549 [1]): inactive
inhibition (Platelet [2]): Active
inhibition (A549 [3]): Active
inhibition (Platelet [4]): Active
Activity (Platelet [5]): Active
Activity (Platelet [6]): Active
Activity (Platelet [8]): Active

Activity [11]: Active
inhibition [7]: Active
SMILES: CC(=O)OC[C@H]1O[C@@H](SC2=C(c3ccc(O)cc3O)C(=O)c3c(O)cccc3C2=O)[C@H](OC(C)=O)[C@@H](OC(C)=O)[C@@H]1OC(C)=O

IC50 [25]: 7.1 µM
inhibition [26]: Active
SMILES: O=c1c(O[C@@H]2O[C@H](CO)[C@@H](O)[C@H](O)[C@H]2O)c(-c2ccc(O)c(O)c2)oc2cc(O)cc(O)c12 [ISOQUERCETIN]

inhibition [26]: Active
Activity [11]: Not Active
Stability [27]: Stable
SMILES: COc1ccc(SC2=C(c3ccc(O)cc3O)C(=O)c3c(O)cccc3C2=O)cc1

inhibition [7]: Active
SMILES: CC(=O)O[C@@H]1O[C@H](CSC2=CC(=O)c3cccc(O)c3C2=O)[C@@H](OC(C)=O)[C@H](OC(C)=O)[C@H]1OC(C)=O
Activity (A549 [1]): inactive
inhibition (Platelet [2]): Active
inhibition (A549 [3]): Active
inhibition (Platelet [4]): Active
Activity (Platelet [5]): Active
Activity (Platelet [6]): Active
Activity (Platelet [8]): Active
IC50 (U-87 MG): > 20 µM
